Active and inactive are the calls of the source. The rule behind the calls is not given here.

For assay [1], the target named is T1, Adrenergic receptor alpha-2 (Homo sapiens, UniProt P08913+P18825+P18089).
T1 sequence (P08913 whole entry): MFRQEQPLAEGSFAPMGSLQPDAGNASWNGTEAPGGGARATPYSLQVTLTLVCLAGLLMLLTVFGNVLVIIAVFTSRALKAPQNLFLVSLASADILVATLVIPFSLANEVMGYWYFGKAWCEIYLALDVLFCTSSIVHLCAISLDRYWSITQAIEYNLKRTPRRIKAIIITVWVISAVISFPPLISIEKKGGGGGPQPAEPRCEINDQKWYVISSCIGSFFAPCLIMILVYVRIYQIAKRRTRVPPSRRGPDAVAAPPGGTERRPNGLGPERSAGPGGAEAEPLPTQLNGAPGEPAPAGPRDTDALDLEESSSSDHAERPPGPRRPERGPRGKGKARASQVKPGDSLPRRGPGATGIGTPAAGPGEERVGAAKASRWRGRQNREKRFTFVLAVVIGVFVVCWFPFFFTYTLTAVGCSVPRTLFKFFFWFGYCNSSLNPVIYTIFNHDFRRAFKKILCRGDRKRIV
T1 sequence (P18825 whole entry): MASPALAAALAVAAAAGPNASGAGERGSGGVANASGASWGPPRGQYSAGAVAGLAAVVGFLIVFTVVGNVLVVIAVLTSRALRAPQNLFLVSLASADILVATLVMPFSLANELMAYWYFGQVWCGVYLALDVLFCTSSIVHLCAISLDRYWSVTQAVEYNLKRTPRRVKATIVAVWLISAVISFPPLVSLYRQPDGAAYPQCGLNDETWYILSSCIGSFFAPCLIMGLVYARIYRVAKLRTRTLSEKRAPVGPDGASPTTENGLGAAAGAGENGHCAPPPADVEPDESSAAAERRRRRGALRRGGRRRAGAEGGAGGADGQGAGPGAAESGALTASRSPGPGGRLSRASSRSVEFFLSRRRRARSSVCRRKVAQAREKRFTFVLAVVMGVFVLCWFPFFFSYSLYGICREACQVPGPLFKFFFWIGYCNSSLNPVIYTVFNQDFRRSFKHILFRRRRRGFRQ
T1 sequence (P18089 whole entry): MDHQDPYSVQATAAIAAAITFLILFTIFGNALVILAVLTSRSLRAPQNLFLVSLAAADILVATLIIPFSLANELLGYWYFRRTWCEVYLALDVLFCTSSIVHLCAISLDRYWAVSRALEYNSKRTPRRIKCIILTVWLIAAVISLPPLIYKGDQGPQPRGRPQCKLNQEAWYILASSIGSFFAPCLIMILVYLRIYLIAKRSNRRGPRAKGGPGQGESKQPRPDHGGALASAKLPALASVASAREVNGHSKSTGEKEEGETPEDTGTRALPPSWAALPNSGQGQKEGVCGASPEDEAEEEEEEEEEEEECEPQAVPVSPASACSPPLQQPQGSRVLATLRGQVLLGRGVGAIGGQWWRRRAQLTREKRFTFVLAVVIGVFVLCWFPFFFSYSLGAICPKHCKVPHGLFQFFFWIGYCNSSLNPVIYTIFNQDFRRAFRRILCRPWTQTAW
Put plainly: Agonist activity at alpha2 adrenoceptor in human cortical membrane after 2 hrs by [35S]GTPgammaS binding assay. It counts as functional, cell membranes.

Assay [2] deals with T2, Adrenergic receptor alpha-2 (Homo sapiens) (UniProt P08913+P18825+P18089). Put plainly: Intrinsic activity at alpha2 adrenoceptor in human cortical membrane at 0.0001 to 1000 uM after 2 hrs by [35S]GTPgammaS binding assay relative to UK-14304. The assay is classed as functional, cell membranes. In a few lines:
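Human postmortem PFC membranes (40 µg protein) incubated 2 h at 30 °C with 0.5 nM [35S]GTPγS in buffer of EGTA, MgCl2, 100 mM NaCl, GDP and Tris-HCl pH 7.4. Compound tested at 8 concentrations (10^-10 to 10^-3 M). Bound label collected by GF/C filtration.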
On the technique in general: Binding of GTPγS marks nucleotide exchange on a G protein.

The target of assay [3] is T1, Adrenergic receptor alpha-2. Put plainly: Displacement of [3H]RX821002 from alpha2 adrenoceptor in human prefrontal cortex neural membrane after 30 mins by liquid scintillation spectrometry. The assay is classed as tissue-based. In general terms: Loss of bound radioactivity is the signal in a displacement assay; it reports binding, not function.
The test system of assay [4] is Rattus norvegicus. Put plainly: Antidepressant activity in Sprague-Dawley rat assessed as increase in extracellular noradrenaline level in prefrontal cortex at 1 to 100 uM administered locally by microdialysis measured after every 70 mins by HPLC. It counts as functional. In a few lines:
(§1)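 Male Sprague-Dawley rats (250-300 g), freely moving, with a PFC probe implanted under chloral hydrate 20-24 h earlier. Perfused with aCSF pH 7.4 at 1 µL/min. Drug dissolved in aCSF and reverse-dialysed for 70 min at each step of 1, 10 and 100 µM. Dialysate sampled every 35 min, NA measured by HPLC with amperometric detection at +650 mV. Values are % of mean of 3 basal samples, ANOVA versus aCSF controls.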

For assay [5], the system named is Rattus norvegicus. Put plainly: Antidepressant activity in Sprague-Dawley rat assessed as increase in extracellular noradrenaline level in prefrontal cortex at 1 uM administered locally by microdialysis measured after every 70 mins by HPLC. It counts as functional, organism-based. In a few lines:
as §1

Assay [6] deals with T2, Adrenergic receptor alpha-2 (Homo sapiens). Put plainly: Antagonist activity at alpha2 adrenoceptor in human prefrontal cortex neural membrane at 10 uM assessed as rightwards shift in UK-14304 EC50 by [35S]GTPgammaS binding assay. It counts as functional, tissue-based. In a few lines:
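Human postmortem prefrontal cortex P2 membranes (40 µg protein) incubated 120 min at 30 °C with shaking in 0.5 nM [35S]GTPγS, 1 mM EGTA, 3 mM MgCl2, 100 mM NaCl, GDP, Tris-HCl pH 7.4. Nonspecific binding with 10 µM unlabeled GTPγS.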

In assay [7] the test system is Rattus norvegicus. Put plainly: Antidepressant activity in Sprague-Dawley rat assessed as increase in extracellular noradrenaline level in prefrontal cortex at 10 mg/kg, ip […] by HPLC. The assay is classed as functional. Particulars: route intraperitoneal.
In assay [8] the test system is Rattus norvegicus. Put plainly: Antidepressant activity in Sprague-Dawley rat assessed as increase in extracellular noradrenaline level in prefrontal cortex at 100 uM administered locally by microdialysis measured after every 70 mins by HPLC. The assay is classed as functional. In a few lines:
as §1

On to `CNc1ccc(NC(=N)N)cc1`, for which, in assay [1], the EC50 (usually the concentration giving half of the maximal effect) worked out at 82.3 µM. Further, the Emax (in general, the maximal effect, on the per cent scale that the assay sets) in assay [2] is 87%. The pKi (commonly −log10 of the Ki, conventionally taken in molar units) in assay [3] turned out to be 6.95.
On to `CCN(C)c1ccc(NC2=NCCN2)cc1`, for which the concentration for a half-maximal effect (EC50) in assay [1] was found to be 1.9 µM. The compound also came in with an Emax in assay [2] of 103%. In assay [3], this compound yielded a pKi of 7.38.
Consider `COC1(C2=NCCN2)COc2ccccc2O1` (centres undefined), for which the Emax in assay [4] came out at 290%. Further, the pKi in assay [3] was determined as 9.04. Besides, the outcome in assay [5] was Active.
With `CNc1ccc(NC2=NCCN2)cc1`, the concentration for a half-maximal effect (EC50) in assay [1] was 61.4 µM. The compound further showed an Emax in assay [2] of 98%. The pKi in assay [3] was 7.27.
`CCC(CC)c1ccc(NC(=N)N)cc1` showed an EC50 in assay [1] of 38.7 µM. In assay [2], this compound had an Emax of 89%.
Consider `CCNc1ccc(NC(=N)N)cc1`, for which the result in assay [6] was Active. Besides, the Activity in assay [7] was 161%. In addition, in assay [3], the pKi stood at 6.58. Further, in assay [8], the Emax came to 304%.
Consider `CCNc1ccc(NC2=NCCN2)cc1`, for which the EC50 in assay [1] was determined as 59.3 µM. The compound further registered an Emax in assay [2] of 95%. In assay [3], this compound had a pKi of 6.75.
The matching figures for `CCN(C)c1ccc(NC(=N)N)cc1`: 16.2 µM, 92% and 7.12.

For the origin of these results see ChEMBL document CHEMBL1143369, “Guanidine and 2-aminoimidazoline aromatic derivatives as alpha2-adrenoceptor ligands: searching for structure-activity relationships” (J Med Chem, 2009).
